Laboratory results taken from ChEMBL document CHEMBL5303300, “EUbOPEN Chemogenomics Library - Multiplex” (2023).
Where “and” joins values, the source holds several entries; their conditions need not be identical. Equal values may be shown once.

Legend:
U2OS = test: Multiplex assay against U2OS; format: toxicity, cell-based; conditions: human, number of replicates 2
Procedure, shortened: (§1)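 At seeding, live cells were stained with Hoechst33342, BioTracker Green Microtubule Cytoskeleton Dye, MitoTracker Red and Annexin V Alexa Fluor 680. After compound addition they were imaged on a CQ1 microscope at 37°C and 5% CO2, and CellPathfinder machine-learning gating sorted them into Hoechst high-intensity objects or normal cells, with normal cells further split into healthy, pyknosed or fragmented nuclei and pyknosed cells into mitotic or apoptotic. Tubulin, mitochondrial-mass and membrane-permeability phenotypes are given as per cents of cells with healthy nuclei.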

Fibroblast = test: Multiplex assay against human fibroblast; format: toxicity, cell-based; conditions: number of replicates 2; procedure, shortened: as §1
[1] = 24 h, 10 µM, compound concentration 10 uM
[2] = 48 h, 1 µM, compound concentration 1 uM
[3] = 48 h, 10 µM, compound concentration 10 uM
[4] = 12 h, 1 µM, compound concentration 1 uM
[5] = 12 h, 10 µM, compound concentration 10 uM
[6] = 24 h, 1 µM, compound concentration 1 uM

CN1CCN(C(=O)Cc2ccc(N/C(=C3\C(=O)Nc4cc(Cl)ccc43)c3ccccc3)cc2)CC1
Population Healthy Nuclei (%) (U2OS; [1]): 90% and 82% | Population Hoechst High Intensity Objects (%) (U2OS; [1]): 0% | Population Membrane Permeable-Phenotype (%) (U2OS; [1]): 10% and 2% | Population Mitochondria Different-Phenotype (%) (U2OS; [1]): 10% and 3% | Population Mitotic Cells (%) (U2OS; [1]): 66% and 37% | Population Normal (%) (U2OS; [1]): 100% and 99% | Population Pyknosed Nuclei (%) (U2OS; [1]): 9% and 12% | Population Tubulin-Different-Phenotype (%) (U2OS; [1]): 58% and 59% | Population Apoptotic (%) (U2OS; [2]): 75% and 58% | Population Healthy Nuclei (%) (U2OS; [2]): 75% and 89% | Population Hoechst High Intensity Objects (%) (U2OS; [2]): 0% | Population Membrane Permeable-Phenotype (%) (U2OS; [2]): 6% and 0% | Population Mitochondria Different-Phenotype (%) (U2OS; [2]): 3% and 0% | Population Mitotic Cells (%) (U2OS; [2]): 25% and 41% | Population Normal (%) (U2OS; [2]): 100% and 99% | Population Pyknosed Nuclei (%) (U2OS; [2]): 9% and 7% | Population Tubulin-Different-Phenotype (%) (U2OS; [2]): 83% and 85% | Population Apoptotic (%) (U2OS; [3]): 83% and 75% | Population Fragmented Nuclei (%) (U2OS; [3]): 5% and 3% | Population Healthy Nuclei (%) (U2OS; [3]): 84% and 87% | Population Hoechst High Intensity Objects (%) (U2OS; [3]): 0% | Population Membrane Permeable-Phenotype (%) (U2OS; [3]): 2% | Population Mitochondria Different-Phenotype (%) (U2OS; [3]): 8% and 1% | Population Mitotic Cells (%) (U2OS; [3]): 16% and 24% | Population Normal (%) (U2OS; [3]): 100% | Population Pyknosed Nuclei (%) (U2OS; [3]): 10% and 8% | Population Tubulin-Different-Phenotype (%) (U2OS; [3]): 69% and 66% | Population Apoptotic (%) (Fibroblast; [4]): 43% and 30% | Population Fragmented Nuclei (%) (Fibroblast; [4]): 9% and 8% | Population Healthy Nuclei (%) (Fibroblast; [4]): 69% | Population Hoechst High Intensity Objects (%) (Fibroblast; [4]): 0% | Population Membrane Permeable-Phenotype (%) (Fibroblast; [4]): 5% and 7% | Population Mitochondria Different-Phenotype (%) (Fibroblast; [4]): 0% and 1% | Population Mitotic Cells (%) (Fibroblast; [4]): 56% and 69% | Population Normal (%) (Fibroblast; [4]): 100% | Population Pyknosed Nuclei (%) (Fibroblast; [4]): 20% and 21% | Population Tubulin-Different-Phenotype (%) (Fibroblast; [4]): 8% and 15% | Total Cell Count (Fibroblast; [4]): 178 and 179 | Population Apoptotic (%) (Fibroblast; [5]): 51% and 36% | Population Fragmented Nuclei (%) (Fibroblast; [5]): 12% and 11% | Population Healthy Nuclei (%) (Fibroblast; [5]): 74% and 67% | Population Hoechst High Intensity Objects (%) (Fibroblast; [5]): 0% | Population Membrane Permeable-Phenotype (%) (Fibroblast; [5]): 7% and 5% | Population Mitochondria Different-Phenotype (%) (Fibroblast; [5]): 2% | Population Mitotic Cells (%) (Fibroblast; [5]): 48% and 63% | Population Normal (%) (Fibroblast; [5]): 100% | Population Pyknosed Nuclei (%) (Fibroblast; [5]): 12% and 21% | Population Tubulin-Different-Phenotype (%) (Fibroblast; [5]): 34% and 26% | Total Cell Count (Fibroblast; [5]): 240 and 203 | Population Apoptotic (%) (Fibroblast; [6]): 43% and 52% | Population Fragmented Nuclei (%) (Fibroblast; [6]): 7% and 12% | Population Healthy Nuclei (%) (Fibroblast; [6]): 72% and 68% | Population Hoechst High Intensity Objects (%) (Fibroblast; [6]): 0% | Population Membrane Permeable-Phenotype (%) (Fibroblast; [6]): 5% | Population Mitochondria Different-Phenotype (%) (Fibroblast; [6]): 0% and 2% | Population Mitotic Cells (%) (Fibroblast; [6]): 56% and 47% | Population Normal (%) (Fibroblast; [6]): 100% | Population Pyknosed Nuclei (%) (Fibroblast; [6]): 20% and 19% | Population Tubulin-Different-Phenotype (%) (Fibroblast; [6]): 12% and 10% | Total Cell Count (Fibroblast; [6]): 193 and 174 | Population Apoptotic (%) (Fibroblast; [1]): 51% and 56% | Population Fragmented Nuclei (%) (Fibroblast; [1]): 12% and 17% | Population Healthy Nuclei (%) (Fibroblast; [1]): 74% and 67% | Population Hoechst High Intensity Objects (%) (Fibroblast; [1]): 0% | Population Membrane Permeable-Phenotype (%) (Fibroblast; [1]): 2% | Population Mitochondria Different-Phenotype (%) (Fibroblast; [1]): 5% and 8% | Population Mitotic Cells (%) (Fibroblast; [1]): 48% and 43% | Population Normal (%) (Fibroblast; [1]): 100% and 99% | Population Pyknosed Nuclei (%) (Fibroblast; [1]): 12% and 14% | Population Tubulin-Different-Phenotype (%) (Fibroblast; [1]): 35% and 28% | Total Cell Count (Fibroblast; [1]): 232 and 216 | Population Apoptotic (%) (Fibroblast; [2]): 64% and 72% | Population Fragmented Nuclei (%) (Fibroblast; [2]): 12% and 16% | Population Healthy Nuclei (%) (Fibroblast; [2]): 75% and 68% | Population Hoechst High Intensity Objects (%) (Fibroblast; [2]): 0% | Population Membrane Permeable-Phenotype (%) (Fibroblast; [2]): 5% and 3% | Population Mitochondria Different-Phenotype (%) (Fibroblast; [2]): 0% | Population Mitotic Cells (%) (Fibroblast; [2]): 36% and 27% | Population Normal (%) (Fibroblast; [2]): 100% | Population Pyknosed Nuclei (%) (Fibroblast; [2]): 12% and 15% | Population Tubulin-Different-Phenotype (%) (Fibroblast; [2]): 9% and 5% | Total Cell Count (Fibroblast; [2]): 200 and 186 | Population Apoptotic (%) (Fibroblast; [3]): 65% and 75% | Population Fragmented Nuclei (%) (Fibroblast; [3]): 11% and 17% | Population Healthy Nuclei (%) (Fibroblast; [3]): 76% and 65% | Population Hoechst High Intensity Objects (%) (Fibroblast; [3]): 0% | Population Membrane Permeable-Phenotype (%) (Fibroblast; [3]): 3% and 1% | Population Mitochondria Different-Phenotype (%) (Fibroblast; [3]): 4% and 5% | Population Mitotic Cells (%) (Fibroblast; [3]): 34% and 25% | Population Normal (%) (Fibroblast; [3]): 100% | Population Pyknosed Nuclei (%) (Fibroblast; [3]): 12% and 16% | Population Tubulin-Different-Phenotype (%) (Fibroblast; [3]): 37% and 25% | Total Cell Count (Fibroblast; [3]): 213 and 212
